Measured values reported in the M2OR odorant receptor database.
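Also: active if original authors judged signal statistically different from baseline.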

What follows are compounds tested against T1, UniProt Q8VF52. Settings: stereoisomer not certain.
T1 sequence (whole entry): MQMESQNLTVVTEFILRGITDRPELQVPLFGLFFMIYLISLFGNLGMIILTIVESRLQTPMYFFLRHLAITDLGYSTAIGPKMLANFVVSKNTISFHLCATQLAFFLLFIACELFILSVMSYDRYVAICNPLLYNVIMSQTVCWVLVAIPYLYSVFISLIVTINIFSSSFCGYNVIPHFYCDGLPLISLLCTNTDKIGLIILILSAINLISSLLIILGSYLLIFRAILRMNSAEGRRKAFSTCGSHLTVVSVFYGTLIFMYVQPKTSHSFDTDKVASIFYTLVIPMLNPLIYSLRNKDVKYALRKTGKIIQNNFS
Summary of the method: (§1)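 Each receptor–molecule pair is labelled responsive or non-responsive (inactive) according to whether the original authors judged the measured signal statistically different from baseline. The data were taken from the main text and supplementary material of published papers and checked for typos and inconsistencies. Assay methods differed by source, with transient luciferase assays in mammalian cell lines being common.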
`CCc1occc(=O)c1O` was tested, and the “odorant receptor agonist call” value was “inactive”.
`COc1nccnc1C(C)C` was tested, and the “odorant receptor agonist call” value was “inactive”.
With `CCC=CCCC=CC=O` the “odorant receptor agonist call” value was “inactive”.
With `CCCCCCC(=O)OCCCC` the “odorant receptor agonist call” value was “inactive”.
`CCCCCOC(=O)CC` was tested, and the “odorant receptor agonist call” value was “inactive”.
With `C=CC(C)=CCC=C(C)CCC=C(C)C` the “odorant receptor agonist call” value was “inactive”.
In the case of `CCCO`, the “odorant receptor agonist call” value is reported as “inactive”.
In the case of `CCCC(C)C(=O)OCC` (stereo not drawn), the “odorant receptor agonist call” value is reported as “inactive”.
`COc1nccnc1C` was tested, and the “odorant receptor agonist call” value was “inactive”.
`CC(=O)C=CC1=C(C)CCCC1(C)C` was tested, and the “odorant receptor agonist call” value was “active”.
With `C=C(C)C1CC=C(C)CC1` (stereo not drawn) the “odorant receptor agonist call” value was “inactive”.
`CSSCc1ccco1` was tested, and the “odorant receptor agonist call” value was “inactive”.
In the case of `CC=CC(=O)C1=C(C)CCCC1(C)C`, the “odorant receptor agonist call” value is reported as “active”.
For `CCCCCC=CCCC=O`, the “odorant receptor agonist call” value was “inactive”.
In the case of `COC(OC)c1ccccc1`, the “odorant receptor agonist call” value is reported as “inactive”.
For `CCC(C)O` (stereo not drawn), the “odorant receptor agonist call” value was “inactive”.
`CCOC(=O)CC(C)C` was tested, and the “odorant receptor agonist call” value was “inactive”.
`CC(C)=CCCC(C)=CCOC(=O)C(C)C` was tested, and the “odorant receptor agonist call” value was “inactive”.
With `COc1ccccc1` the “odorant receptor agonist call” value was “inactive”.
For `CCCCCC(C=O)=Cc1ccccc1`, the “odorant receptor agonist call” value was “active”.
In the case of `CC(C)=C1CCC(C)CC1=O` (stereo not drawn), the “odorant receptor agonist call” value is reported as “inactive”.
In the case of `O=C([O-])CCCCCCC(=O)[O-].[H+].[H+]`, the “odorant receptor agonist call” value is reported as “inactive”.
In the case of `CCc1ccc(O)cc1`, the “odorant receptor agonist call” value is reported as “inactive”.
`CCc1ccccc1O` was tested, and the “odorant receptor agonist call” value was “inactive”.
For `CC(=O)OCc1ccc2c(c1)OCO2`, the “odorant receptor agonist call” value was “inactive”.
`O=C(O)CCCCCCCCC(=O)O` was tested, and the “odorant receptor agonist call” value was “inactive”.
In the case of `CCSSCC`, the “odorant receptor agonist call” value is reported as “inactive”.
`CCCCCC(C)O` (stereo not drawn) was tested, and the “odorant receptor agonist call” value was “inactive”.
For `Cc1c(C)c(C)c(C=O)c(C)c1C`, the “odorant receptor agonist call” value was “active”.
`CCC=CCCCCC=O` was tested, and the “odorant receptor agonist call” value was “inactive”.
For `Cc1ccc(C(C)C)cc1`, the “odorant receptor agonist call” value was “inactive”.
For `CCC(C)c1nccnc1OC` (stereo not drawn), the “odorant receptor agonist call” value was “inactive”.
In the case of `CC1(C)CC(=O)CC(=O)C1`, the “odorant receptor agonist call” value is reported as “inactive”.
With `CCCCCCCCCC=CC=O` the “odorant receptor agonist call” value was “inactive”.

The compounds below were run against T2, UniProt Q8VFM8. Settings: stereoisomer not certain.
T2 sequence (whole entry): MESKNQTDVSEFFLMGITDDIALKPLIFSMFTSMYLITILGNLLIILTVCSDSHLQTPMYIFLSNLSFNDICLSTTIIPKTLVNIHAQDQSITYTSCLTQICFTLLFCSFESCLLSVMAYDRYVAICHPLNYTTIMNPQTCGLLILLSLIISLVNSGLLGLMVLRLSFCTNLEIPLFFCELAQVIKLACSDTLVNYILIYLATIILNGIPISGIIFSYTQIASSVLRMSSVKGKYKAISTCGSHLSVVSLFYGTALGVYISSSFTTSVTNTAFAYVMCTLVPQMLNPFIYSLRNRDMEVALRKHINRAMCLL
Summary of the method: as §1
For `CCc1occc(=O)c1O`, the “odorant receptor agonist call” value was “inactive”.
With `COc1nccnc1C(C)C` the “odorant receptor agonist call” value was “inactive”.
For `CCC=CCCC=CC=O`, the “odorant receptor agonist call” value was “inactive”.
With `CCCCCCC(=O)OCCCC` the “odorant receptor agonist call” value was “inactive”.
In the case of `CCCCCOC(=O)CC`, the “odorant receptor agonist call” value is reported as “inactive”.
In the case of `C=CC(C)=CCC=C(C)CCC=C(C)C`, the “odorant receptor agonist call” value is reported as “inactive”.
With `CCCO` the “odorant receptor agonist call” value was “inactive”.
`CCCC(C)C(=O)OCC` (stereo not drawn) was tested, and the “odorant receptor agonist call” value was “inactive”.
For `COc1nccnc1C`, the “odorant receptor agonist call” value was “inactive”.
For `CC(=O)C=CC1=C(C)CCCC1(C)C`, the “odorant receptor agonist call” value was “inactive”.
In the case of `C=C(C)C1CC=C(C)CC1` (stereo not drawn), the “odorant receptor agonist call” value is reported as “inactive”.
For `CSSCc1ccco1`, the “odorant receptor agonist call” value was “inactive”.
With `CC=CC(=O)C1=C(C)CCCC1(C)C` the “odorant receptor agonist call” value was “inactive”.
For `CCCCCC=CCCC=O`, the “odorant receptor agonist call” value was “inactive”.
In the case of `COC(OC)c1ccccc1`, the “odorant receptor agonist call” value is reported as “inactive”.
`CCC(C)O` (stereo not drawn) was tested, and the “odorant receptor agonist call” value was “inactive”.
With `CCOC(=O)CC(C)C` the “odorant receptor agonist call” value was “inactive”.
With `CC(C)=CCCC(C)=CCOC(=O)C(C)C` the “odorant receptor agonist call” value was “inactive”.
`COc1ccccc1` was tested, and the “odorant receptor agonist call” value was “inactive”.
For `CCCCCC(C=O)=Cc1ccccc1`, the “odorant receptor agonist call” value was “inactive”.
`CC(C)=C1CCC(C)CC1=O` (stereo not drawn) was tested, and the “odorant receptor agonist call” value was “inactive”.
`O=C([O-])CCCCCCC(=O)[O-].[H+].[H+]` was tested, and the “odorant receptor agonist call” value was “inactive”.
For `CCc1ccc(O)cc1`, the “odorant receptor agonist call” value was “inactive”.
In the case of `CCc1ccccc1O`, the “odorant receptor agonist call” value is reported as “inactive”.
`CC(=O)OCc1ccc2c(c1)OCO2` was tested, and the “odorant receptor agonist call” value was “inactive”.
For `O=C(O)CCCCCCCCC(=O)O`, the “odorant receptor agonist call” value was “inactive”.
For `CCSSCC`, the “odorant receptor agonist call” value was “inactive”.
In the case of `CCCCCC(C)O` (stereo not drawn), the “odorant receptor agonist call” value is reported as “inactive”.
With `Cc1c(C)c(C)c(C=O)c(C)c1C` the “odorant receptor agonist call” value was “inactive”.
For `CCC=CCCCCC=O`, the “odorant receptor agonist call” value was “inactive”.
For `Cc1ccc(C(C)C)cc1`, the “odorant receptor agonist call” value was “inactive”.
`CCC(C)c1nccnc1OC` (stereo not drawn) was tested, and the “odorant receptor agonist call” value was “inactive”.
For `CC1(C)CC(=O)CC(=O)C1`, the “odorant receptor agonist call” value was “inactive”.
`CCCCCCCCCC=CC=O` was tested, and the “odorant receptor agonist call” value was “inactive”.
